Measured values from ChEMBL document CHEMBL1123588, “Synthesis and antisecretory and antiulcer activities of derivatives and analogues of 2-(2-pyridyl)tetrahydrothiophene-2-carbothioamide” (1987).

Columns and labels:
[1] = test system: Rattus norvegicus; assay: Antiulcer activity against restraint-induced gastric erosions in rats, following 100 mg/kg p.o. administration.; format: functional, Stomach; settings: route oral
Procedure, shortened: (§1)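 Restraint-stress erosions (Rossi): female OFA rats, 150–175 g, six per group, fasted 24 h. Oral dose in 10% gum arabic (5 mL/kg) 1 h before restraint in wire-netting cages. Rats killed 24 h later and gastric mucosal erosions assessed. A rat counted protected with no erosion; read-out is % protected rats.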

[2] = test system: Rattus norvegicus; assay: Antisecretory activity against histamine stimulated gastric acid secretion in Shay rats by peroral administration of 30 mg /kg was determined; format: functional; settings: Stomach, po
Procedure, shortened: (§2)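 Female OFA rats, 150–175 g, six per group, fasted 24 h with water allowed. Dose given orally in 10% gum arabic (5 mL/kg) 1 h before histamine 100 mg/kg sc. Promethazine 10 mg/kg ip 30 min before histamine; pylorus ligated under chloral hydrate 30 min after. Juice collected 2 h, titrated with 0.1 N NaOH. Acid output compared with controls by Student's t test.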

[3] = organism: Rattus norvegicus; assay: Antisecretory activity against histamine stimulated gastric acid secretion in Shay rats expressed as ED50; format: functional; settings: Stomach
Procedure, shortened: (§3)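 Histamine-stimulated Shay rats: females (OFA, 150–175 g, n=6/group), fasted 24 h. Oral dosing in 10% gum arabic, 1 h pre-histamine (100 mg/kg sc), promethazine 10 mg/kg ip pretreatment. Pylorus ligation under chloral hydrate; 2 h gastric juice titrated with 0.1 N NaOH. Lower doses tested when 30 mg/kg gave >80% inhibition; ED50 from regression line.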

[4] = test system: Rattus norvegicus; assay: Antiulcer activity by protection of restraint-induced gastric erosions in rats, by using the technique of Rossi was determined at peroral dose of 10 mg/kg; format: functional, Stomach; settings: route oral; procedure, shortened: as §1
[5] = test system: Rattus norvegicus; assay: Antiulcer activity by protection of restraint-induced gastric erosions in rats, by using the technique of Rossi was determined at peroral dose of 4.5 mg/kg; format: functional, Stomach; settings: route oral; procedure, shortened: as §1
[6] = organism: Rattus norvegicus; assay: Antiulcer activity against histamine stimulated gastric acid secretion in Shay rats expressed as ED50; format: functional; settings: Stomach
[7] = organism: Rattus norvegicus; assay: Antisecretory activity against histamine stimulated gastric acid secretion in Shay rats expressed as ED50 value ranges from (0.1-1.3); format: functional; settings: Stomach; procedure, shortened: as §3
[8] = organism: Rattus norvegicus; assay: Antisecretory activity against histamine stimulated gastric acid secretion in Shay rats expressed as ED50; value ranges from(0.5-22.3).; format: functional; settings: Stomach; procedure, shortened: as §3
[9] = test system: Rattus norvegicus; assay: Antisecretory activity against histamine stimulated gastric acid secretion in Shay rats by peroral administration of 30 mg /kg was determined: activity not statistically significant; format: functional; settings: Stomach, po; procedure, shortened: as §2
[10] = organism: Rattus norvegicus; assay: Antisecretory activity against histamine stimulated gastric acid secretion in Shay rats expressed as ED50 value ranges from (0.8-2.8); format: functional; settings: Stomach; procedure, shortened: as §3
[11] = organism: Rattus norvegicus; assay: Antisecretory activity against histamine stimulated gastric acid secretion in Shay rats expressed as ED50 value ranges from (1-2.6); format: functional; settings: Stomach; procedure, shortened: as §3
[12] = organism: Rattus norvegicus; assay: Antisecretory activity against histamine stimulated gastric acid secretion in Shay rats expressed as ED50; value ranges from (1.0-6.5); format: functional; settings: Stomach; procedure, shortened: as §3
[13] = organism: Rattus norvegicus; assay: Antisecretory activity against histamine stimulated gastric acid secretion in Shay rats expressed as ED50; value ranges from (0.1-2.2); format: functional; settings: Stomach; procedure, shortened: as §3
[14] = test system: Rattus norvegicus; assay: Antiulcer activity by protection of restraint-induced gastric erosions in rats, by using the technique of Rossi was determined at peroral dose of 30 mg/kg; format: functional, Stomach; settings: route oral; procedure, shortened: as §1
[15] = organism: Rattus norvegicus; assay: Antisecretory activity against histamine stimulated gastric acid secretion in Shay rats expressed as ED50 value ranges from (2.5-12.1); format: functional; settings: Stomach; procedure, shortened: as §3
[16] = organism: Rattus norvegicus; assay: Antisecretory activity against histamine stimulated gastric acid secretion in Shay rats expressed as ED50 value ranges from (1.3-7.1); format: functional; settings: Stomach; procedure, shortened: as §3
[17] = organism: Rattus norvegicus; assay: Antisecretory activity against histamine stimulated gastric acid secretion in Shay rats expressed as ED50 value ranges from (0.6-3.8); format: functional; settings: Stomach; procedure, shortened: as §3
[18] = test system: Rattus norvegicus; assay: Antisecretory activity against histamine stimulated gastric acid secretion in Shay rats by peroral administration of 30 mg /kg was determined :activity not statistically significant; format: functional; settings: Stomach, po; procedure, shortened: as §2
[19] = organism: Rattus norvegicus; assay: animal or person; settings: Stomach
[20] = organism: Rattus norvegicus; assay: Antisecretory activity against histamine stimulated gastric acid secretion in Shay rats expressed as ED50 value ranges from (1.7-17.4); format: functional; settings: Stomach; procedure, shortened: as §3
[21] = organism: Rattus norvegicus; assay: Antisecretory activity against histamine stimulated gastric acid secretion in Shay rats expressed as ED50; value ranges from (0.5-2); format: functional; settings: Stomach; procedure, shortened: as §3
[22] = organism: Rattus norvegicus; assay: Antiulcer activity by protection of restraint-induced gastric erosions in rats, by using the technique of Rossi was determined at peroral dose of; format: functional, Stomach; procedure, shortened: as §1
[23] = organism: Rattus norvegicus; assay: Antisecretory activity against histamine stimulated gastric acid secretion in Shay rats expressed as ED50 value ranges from (2.7-12.3); format: functional; settings: Stomach; procedure, shortened: as §3
[24] = test system: Rattus norvegicus; assay: Antiulcer activity by protection of restraint-induced gastric erosions in rats, by using the technique of Rossi was determined at peroral dose of 5 mg/kg; format: functional, Stomach; settings: route oral; procedure, shortened: as §1

C/N=C(\S)C1(c2cnccn2)CCCS1 (centres undefined)
Protection [1]: 100% | inhibition in vivo at 30 mg/kg [2]: 38% | ED50 [3]: > 30 mg/kg

C/N=C(\S)C1(c2ccccn2)SCCCS1
Protection [4]: 50% | ED50 [3]: 5.7 mg/kg

S=C(NCc1ccccc1)C1(c2ccccn2)CCCS1 (centres undefined)
Protection [1]: 100% | inhibition in vivo at 30 mg/kg [2]: 58% | ED50 [3]: ≤ 30 mg/kg

CNC(=S)C1(c2ccccn2)CCCS1 (centres undefined) [PICARTAMIDE]
Protection [5]: 50% | ED50 [6]: 5.9 mg/kg | ED50 [7]: 0.4 mg/kg

NC(=S)C1(c2ccccn2)CCCS1 (centres undefined)
Protection [1]: 100% | ED50 [8]: 3.2 mg/kg

N/N=C(\S)C1(c2ccccn2)CCCS1 (centres undefined)
Protection [1]: 0% | inhibition in vivo at 30 mg/kg [9]: 0% | ED50 [3]: > 30 mg/kg

S=C(N1CCOCC1)C1(c2ccccn2)CCCS1 (centres undefined)
Protection [1]: 83% | inhibition in vivo at 30 mg/kg [2]: 54% | ED50 [3]: ≤ 30 mg/kg

CN(C)CC/N=C(\S)C1(c2ccccn2)CCCS1 (centres undefined)
Protection [1]: 16% | inhibition in vivo at 30 mg/kg [9]: 0% | ED50 [3]: > 30 mg/kg

NC(=S)C1(c2ccccn2)SCCCS1
Protection [1]: 100% | ED50 [3]: 2.8 mg/kg

S=C(N1CCCCC1)C1(c2ccccn2)CCCS1 (centres undefined)
Protection [1]: 83% | inhibition in vivo at 30 mg/kg [9]: 30%

CNC(=S)C1(c2cccc(C)n2)CCCS1 (centres undefined) [LUCARTAMIDE]
Protection [4]: 50% | ED50 [10]: 1.5 mg/kg

CCCCCCC/N=C(\S)C1(c2ccccn2)CCCS1 (centres undefined)
Protection [1]: 33% | inhibition in vivo at 30 mg/kg [2]: 0% | ED50 [3]: > 30 mg/kg

C/N=C(\S)C1(c2ccncc2)CCCS1 (centres undefined)
Protection [1]: 83% | inhibition in vivo at 30 mg/kg [2]: 53% | ED50 [3]: ≤ 30 mg/kg

CC/N=C(\S)C1(c2ccccn2)CCCS1 (centres undefined)
Protection [4]: 50% | ED50 [11]: 1.6 mg/kg

C/N=C(\S)C1(c2ccccn2)CCCCS1 (centres undefined)
Protection [4]: 100% | ED50 [12]: 2.6 mg/kg

CCCCc1ccnc(C2(/C(S)=N/C)CCCS2)c1 (centres undefined)
Protection [1]: 100% | inhibition in vivo at 30 mg/kg [2]: 78% | ED50 [3]: < 30 mg/kg

C/N=C(\S)C1(c2ccccn2)CCCO1 (centres undefined)
ED50 [13]: 0.5 mg/kg | Protection [5]: 66%

CCCC/N=C(\S)C1(c2ccccn2)CCCS1 (centres undefined)
Protection [14]: 100% | ED50 [15]: 5.5 mg/kg

C/N=C(\S)C1(c2ccc3ccccc3n2)CCCS1 (centres undefined)
ED50 [16]: 3 mg/kg | Protection [1]: 100%

Cc1cnc2c(c1)CCCC2C(N)=S (centres undefined) [TIQUINAMIDE]
ED50 [17]: 1.6 mg/kg

CN1CCN(C(=S)C2(c3ccccn3)CCCS2)CC1 (centres undefined)
Protection [1]: 0% | inhibition in vivo at 30 mg/kg [9]: 8% | ED50 [3]: > 30 mg/kg

S=C(Nc1ccccc1)C1(c2ccccn2)CCCS1 (centres undefined)
inhibition in vivo at 30 mg/kg [18]: 0% | ED50 [3]: > 30 mg/kg

Cc1cccc(C2(C(=N)S)CCCS2)n1 (centres undefined)
Protection [1]: 100% | inhibition in vivo at 30 mg/kg [2]: 71% | ED50 [3]: < 30 mg/kg

CN/C(=N\CCSCc1nc[nH]c1C)NC#N [CIMETIDINE]
Protection [1]: 50% | ED50 [19]: 30 mg/kg

N=C(S)C(c1ccccc1)c1ccccn1 (centres undefined)
ED50 [20]: 5.5 mg/kg

C=CCNC(=S)C1(c2ccccn2)CCCS1 (centres undefined)
Protection [1]: 0% | inhibition in vivo at 30 mg/kg [9]: 20% | ED50 [3]: > 30 mg/kg

C/N=C(\S)C1(c2cc(C)ccn2)CCCS1 (centres undefined)
Protection [4]: 83% | ED50 [21]: 1 mg/kg

CCCCCCCCCCCC/N=C(\S)C1(c2ccccn2)CCCS1 (centres undefined)
inhibition in vivo at 30 mg/kg [2]: 0% | ED50 [3]: > 30 mg/kg | Protection [22]: 0%

OCC/N=C(\S)C1(c2ccccn2)CCCS1 (centres undefined)
Protection [1]: 16% | inhibition in vivo at 30 mg/kg [9]: 25% | ED50 [3]: > 30 mg/kg

C/N=C(\S)C1(c2cccnc2)CCCS1 (centres undefined)
Protection [1]: 100% | inhibition in vivo at 30 mg/kg [2]: 49% | ED50 [3]: ≥ 30 mg/kg

C/N=C(\S)C1(c2ccc(C)cn2)CCCS1 (centres undefined)
Protection [4]: 60% | ED50 [23]: 5.7 mg/kg

C/N=C(\S)C1(c2ccccn2)OCCCS1 (centres undefined)
ED50 [3]: 1.6 mg/kg | Protection [24]: 50%

CN(C)C(=S)C1(c2ccccn2)CCCS1 (centres undefined)
Protection [1]: 83% | inhibition in vivo at 30 mg/kg [2]: 74% | ED50 [3]: < 30 mg/kg

C/N=C(\S)C1(c2cccnn2)CCCS1 (centres undefined)
Protection [1]: 100%

CN(C)CCC/N=C(\S)C1(c2ccccn2)CCCS1 (centres undefined)
Protection [1]: 0% | inhibition in vivo at 30 mg/kg [9]: 0% | ED50 [3]: > 30 mg/kg
